Laboratory results as given in ChEMBL document CHEMBL1150387, “Development and experimental validation of a docking strategy for the generation of kinase-targeted libraries” (J Med Chem, 2008).

Experiments:
[1] = target: Cyclin-dependent kinase 2 (Homo sapiens) (UniProt P24941); experiment: Inhibition of CDK2 at 10 uM by HTRF assay relative to control
In short: (§1)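 HTRF kinase assay, one panel of kinases. Inhibitor stock 50 µM in 100% DMSO; tested at 10 µM. ATP and substrate at final levels near Km. Final buffer: 50 mM Hepes/NaOH pH 7.4, 40 µM Na3VO4, 0.005% Tween-20, 1 mM DTT, MnCl2 or MgCl2 at kinase-dependent levels. Started by adding ATP/substrate. Reaction run at room temperature, time varied by kinase. Detection mix in 50 mM Hepes pH 7.4, 0.1% BSA, 150 mM KF, incubated ≥1 h at room temperature. Activity expressed as % of uninhibited control; n=2.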

[2] = target: Mitogen-activated protein kinase 14 (Homo sapiens) (UniProt Q16539); experiment: Inhibition of p38alpha at 10 uM by HTRF assay relative to control; in short: as §1
[3] = target: 3-phosphoinositide-dependent protein kinase 1 (Homo sapiens) (UniProt O15530); experiment: Inhibition of PDK1 at 10 uM by HTRF assay relative to control
[4] = target: Mitogen-activated protein kinase 1 (Homo sapiens) (UniProt P28482); experiment: Inhibition of ERK2 at 10 uM by HTRF assay relative to control; in short: as §1
[5] = target: Vascular endothelial growth factor receptor 1 (Homo sapiens) (UniProt P17948); experiment: Inhibition of FLT1 at 10 uM by HTRF assay relative to control; in short: as §1
[6] = Inhibition of AMPKalpha at 10 uM by HTRF assay relative to control; in short: as §1
[7] = target: T1, Tyrosine-protein kinase ZAP-70 (Homo sapiens) (UniProt P43403); experiment: Inhibition of ZAP70 at 10 uM by HTRF assay relative to control; in short: as §1
T1 sequence (whole entry): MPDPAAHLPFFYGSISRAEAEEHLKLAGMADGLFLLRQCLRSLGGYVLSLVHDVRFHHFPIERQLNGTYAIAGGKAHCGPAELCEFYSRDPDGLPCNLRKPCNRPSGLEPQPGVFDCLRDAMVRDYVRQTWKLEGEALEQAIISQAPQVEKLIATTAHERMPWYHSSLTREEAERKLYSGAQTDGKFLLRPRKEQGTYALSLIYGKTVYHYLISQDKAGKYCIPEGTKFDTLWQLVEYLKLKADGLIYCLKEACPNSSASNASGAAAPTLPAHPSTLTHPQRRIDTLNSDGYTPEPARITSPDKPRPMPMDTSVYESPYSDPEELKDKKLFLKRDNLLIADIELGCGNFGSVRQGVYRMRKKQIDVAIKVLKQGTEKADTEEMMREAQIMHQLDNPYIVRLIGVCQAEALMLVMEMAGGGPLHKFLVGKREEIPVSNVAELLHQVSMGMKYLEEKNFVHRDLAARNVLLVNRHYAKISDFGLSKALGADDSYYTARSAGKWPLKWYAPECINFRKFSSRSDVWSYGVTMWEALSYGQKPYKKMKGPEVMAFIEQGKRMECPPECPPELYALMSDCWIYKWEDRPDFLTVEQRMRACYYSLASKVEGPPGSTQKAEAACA

[8] = target: Serine/threonine-protein kinase Chk2 (Homo sapiens) (UniProt O96017); experiment: Inhibition of CHK2 at 10 uM by HTRF assay relative to control; in short: as §1
[9] = target: T2, Ephrin type-B receptor 4 (Homo sapiens) (UniProt P54760); experiment: Inhibition of EphB4 at 10 uM by HTRF assay relative to control; in short: as §1
T2 sequence (whole entry): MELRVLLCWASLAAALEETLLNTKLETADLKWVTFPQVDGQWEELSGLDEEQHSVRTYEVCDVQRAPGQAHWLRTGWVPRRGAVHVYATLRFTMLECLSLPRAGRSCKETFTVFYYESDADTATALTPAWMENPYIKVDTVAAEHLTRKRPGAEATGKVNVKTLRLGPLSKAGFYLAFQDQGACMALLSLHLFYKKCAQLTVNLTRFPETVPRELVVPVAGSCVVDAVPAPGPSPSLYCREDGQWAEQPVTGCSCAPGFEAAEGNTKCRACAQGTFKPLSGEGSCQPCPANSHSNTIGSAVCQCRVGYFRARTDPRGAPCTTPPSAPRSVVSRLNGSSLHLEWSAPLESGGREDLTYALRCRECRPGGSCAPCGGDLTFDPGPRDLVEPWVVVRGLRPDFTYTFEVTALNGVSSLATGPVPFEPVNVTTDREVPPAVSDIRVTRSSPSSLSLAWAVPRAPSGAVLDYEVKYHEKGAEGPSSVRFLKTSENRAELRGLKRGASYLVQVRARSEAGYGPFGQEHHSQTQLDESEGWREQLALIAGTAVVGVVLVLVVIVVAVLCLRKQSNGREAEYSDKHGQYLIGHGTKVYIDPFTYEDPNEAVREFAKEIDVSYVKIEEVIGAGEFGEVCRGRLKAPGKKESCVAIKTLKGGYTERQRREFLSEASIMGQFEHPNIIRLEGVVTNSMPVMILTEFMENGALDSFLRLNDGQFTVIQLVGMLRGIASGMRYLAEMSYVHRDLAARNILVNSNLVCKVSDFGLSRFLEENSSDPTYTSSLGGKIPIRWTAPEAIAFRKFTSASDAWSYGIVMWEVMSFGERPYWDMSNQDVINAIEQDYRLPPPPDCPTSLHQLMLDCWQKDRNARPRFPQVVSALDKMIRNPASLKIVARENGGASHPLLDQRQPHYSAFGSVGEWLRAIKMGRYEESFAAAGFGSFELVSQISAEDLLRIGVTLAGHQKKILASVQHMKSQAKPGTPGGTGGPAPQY

[10] = target: Mitogen-activated protein kinase 9 (Homo sapiens) (UniProt P45984); experiment: Inhibition of JNK2 at 10 uM by HTRF assay relative to control; in short: as §1
[11] = target: Protein kinase C gamma type (Homo sapiens) (UniProt P05129); experiment: Inhibition of PKCgamma at 10 uM by HTRF assay relative to control; in short: as §1

Sequence of Mitogen-activated protein kinase 1 (Homo sapiens) (P28482 whole entry): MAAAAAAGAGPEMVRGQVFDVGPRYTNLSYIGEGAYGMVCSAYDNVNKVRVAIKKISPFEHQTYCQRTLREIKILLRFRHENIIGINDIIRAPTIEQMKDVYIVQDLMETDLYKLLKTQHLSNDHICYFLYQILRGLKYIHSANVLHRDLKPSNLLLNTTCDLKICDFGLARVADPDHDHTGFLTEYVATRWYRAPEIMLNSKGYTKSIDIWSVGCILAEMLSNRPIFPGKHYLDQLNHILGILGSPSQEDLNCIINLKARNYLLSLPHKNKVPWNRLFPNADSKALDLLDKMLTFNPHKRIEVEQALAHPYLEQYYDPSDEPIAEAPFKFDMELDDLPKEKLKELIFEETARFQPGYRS
Sequence of Mitogen-activated protein kinase 9 (Homo sapiens) (P45984 whole entry, looked up): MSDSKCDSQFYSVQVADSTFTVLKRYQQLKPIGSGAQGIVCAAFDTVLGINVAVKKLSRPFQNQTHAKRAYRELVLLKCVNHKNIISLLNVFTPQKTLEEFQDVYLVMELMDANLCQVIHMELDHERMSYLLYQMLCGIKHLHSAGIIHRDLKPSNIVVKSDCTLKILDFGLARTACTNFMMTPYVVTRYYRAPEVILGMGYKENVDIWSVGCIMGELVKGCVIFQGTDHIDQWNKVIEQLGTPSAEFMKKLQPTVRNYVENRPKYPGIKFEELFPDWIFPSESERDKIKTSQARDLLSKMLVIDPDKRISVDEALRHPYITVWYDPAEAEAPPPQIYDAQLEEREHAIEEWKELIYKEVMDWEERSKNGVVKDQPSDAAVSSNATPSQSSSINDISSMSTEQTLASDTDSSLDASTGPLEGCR
Sequence of 3-phosphoinositide-dependent protein kinase 1 (Homo sapiens) (O15530 whole entry, looked up): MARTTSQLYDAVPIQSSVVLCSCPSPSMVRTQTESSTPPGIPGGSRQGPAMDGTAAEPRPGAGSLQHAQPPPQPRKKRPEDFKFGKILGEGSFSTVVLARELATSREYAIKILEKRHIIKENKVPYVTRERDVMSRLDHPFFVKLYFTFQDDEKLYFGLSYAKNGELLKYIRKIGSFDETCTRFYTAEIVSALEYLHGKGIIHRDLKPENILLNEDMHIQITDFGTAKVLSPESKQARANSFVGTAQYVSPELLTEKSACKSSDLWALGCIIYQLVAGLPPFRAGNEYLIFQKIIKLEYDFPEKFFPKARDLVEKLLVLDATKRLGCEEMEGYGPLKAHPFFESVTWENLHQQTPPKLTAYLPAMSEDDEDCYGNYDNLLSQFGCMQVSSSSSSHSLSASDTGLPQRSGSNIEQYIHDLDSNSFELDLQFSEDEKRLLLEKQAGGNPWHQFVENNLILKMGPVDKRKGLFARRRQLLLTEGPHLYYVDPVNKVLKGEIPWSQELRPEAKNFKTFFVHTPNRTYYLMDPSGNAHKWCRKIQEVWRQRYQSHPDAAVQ
Sequence of Mitogen-activated protein kinase 14 (Homo sapiens) (Q16539 whole entry): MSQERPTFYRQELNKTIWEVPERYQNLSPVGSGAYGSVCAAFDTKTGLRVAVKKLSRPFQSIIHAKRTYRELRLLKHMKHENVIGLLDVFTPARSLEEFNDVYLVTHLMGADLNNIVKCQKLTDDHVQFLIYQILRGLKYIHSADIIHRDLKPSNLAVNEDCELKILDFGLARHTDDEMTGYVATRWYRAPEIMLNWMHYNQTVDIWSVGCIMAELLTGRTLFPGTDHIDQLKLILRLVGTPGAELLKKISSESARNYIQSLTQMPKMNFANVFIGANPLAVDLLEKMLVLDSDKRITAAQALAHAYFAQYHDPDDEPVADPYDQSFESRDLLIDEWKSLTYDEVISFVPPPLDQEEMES
Sequence of Vascular endothelial growth factor receptor 1 (Homo sapiens) (P17948 whole entry): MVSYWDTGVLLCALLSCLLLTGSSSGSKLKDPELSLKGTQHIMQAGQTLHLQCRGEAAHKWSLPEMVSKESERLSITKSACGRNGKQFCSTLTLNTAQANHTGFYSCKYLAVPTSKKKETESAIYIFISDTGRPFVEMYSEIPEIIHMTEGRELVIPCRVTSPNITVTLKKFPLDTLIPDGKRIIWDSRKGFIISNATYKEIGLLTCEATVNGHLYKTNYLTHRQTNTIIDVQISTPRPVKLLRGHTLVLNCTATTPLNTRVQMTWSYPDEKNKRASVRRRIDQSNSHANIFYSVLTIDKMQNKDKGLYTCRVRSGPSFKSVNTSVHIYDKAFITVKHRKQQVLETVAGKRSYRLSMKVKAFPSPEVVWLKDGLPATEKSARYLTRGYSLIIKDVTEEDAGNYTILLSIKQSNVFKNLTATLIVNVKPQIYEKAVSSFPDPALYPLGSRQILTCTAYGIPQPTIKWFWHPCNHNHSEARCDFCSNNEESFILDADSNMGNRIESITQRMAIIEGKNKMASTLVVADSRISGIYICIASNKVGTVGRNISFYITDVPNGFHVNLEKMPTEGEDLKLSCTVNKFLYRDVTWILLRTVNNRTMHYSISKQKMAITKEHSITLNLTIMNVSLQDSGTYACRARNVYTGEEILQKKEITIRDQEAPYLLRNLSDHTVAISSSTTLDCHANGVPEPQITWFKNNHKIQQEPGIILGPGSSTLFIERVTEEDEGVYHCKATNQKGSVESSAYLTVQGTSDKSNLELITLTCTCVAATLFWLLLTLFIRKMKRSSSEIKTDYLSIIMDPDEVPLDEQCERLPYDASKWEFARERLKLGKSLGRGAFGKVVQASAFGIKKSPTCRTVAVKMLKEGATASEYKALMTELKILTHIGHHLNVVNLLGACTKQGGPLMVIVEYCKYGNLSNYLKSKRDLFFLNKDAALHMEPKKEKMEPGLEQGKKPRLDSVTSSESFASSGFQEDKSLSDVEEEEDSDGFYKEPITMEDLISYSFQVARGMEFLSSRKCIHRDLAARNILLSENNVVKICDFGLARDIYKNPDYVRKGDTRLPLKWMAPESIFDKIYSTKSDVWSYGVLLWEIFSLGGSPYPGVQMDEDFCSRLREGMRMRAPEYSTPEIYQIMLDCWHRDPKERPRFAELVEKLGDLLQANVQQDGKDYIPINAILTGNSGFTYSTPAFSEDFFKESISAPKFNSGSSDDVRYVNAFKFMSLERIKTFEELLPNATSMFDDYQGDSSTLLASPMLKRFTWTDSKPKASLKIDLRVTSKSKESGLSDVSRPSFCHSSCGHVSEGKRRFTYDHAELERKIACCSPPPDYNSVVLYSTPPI
Sequence of Serine/threonine-protein kinase Chk2 (Homo sapiens) (O96017 whole entry): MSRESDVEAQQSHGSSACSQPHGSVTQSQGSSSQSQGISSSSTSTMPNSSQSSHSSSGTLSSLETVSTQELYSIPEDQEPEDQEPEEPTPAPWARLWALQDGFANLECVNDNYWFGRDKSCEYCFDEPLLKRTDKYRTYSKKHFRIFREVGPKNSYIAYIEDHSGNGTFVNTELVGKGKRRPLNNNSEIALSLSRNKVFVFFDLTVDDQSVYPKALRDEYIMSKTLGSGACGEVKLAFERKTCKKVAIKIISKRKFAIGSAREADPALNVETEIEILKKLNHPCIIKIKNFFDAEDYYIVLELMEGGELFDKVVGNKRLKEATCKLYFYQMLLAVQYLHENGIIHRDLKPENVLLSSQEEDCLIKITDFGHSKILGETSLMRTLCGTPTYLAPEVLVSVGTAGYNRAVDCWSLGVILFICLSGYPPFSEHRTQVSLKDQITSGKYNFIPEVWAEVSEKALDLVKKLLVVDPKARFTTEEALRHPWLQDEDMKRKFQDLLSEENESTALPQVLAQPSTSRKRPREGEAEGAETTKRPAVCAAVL

inhibition [1] [%]	inhibition [2] [%]	inhibition [3] [%]	inhibition [4] [%]	inhibition [5] [%]	inhibition [6] [%]	inhibition [7] [%]	inhibition [8] [%]	inhibition [9] [%]	inhibition [10] [%]	inhibition [11] [%]	Compound
5	6	0	1	0	5	1	6	0	3	4	O=C(c1nc(SCc2ccc(Cl)cc2)n2ccccc12)N1CCN(c2cc(Nc3cccc(Br)c3)ncn2)CC1
24	23	0	13	39	72	18	27	18	88	79	CN(C)CC(C)(C)CNC(=O)c1cccc(Nc2nccc(Nc3ccc4ncsc4c3)n2)c1
20	8	0	6	0	0	6	5	0	21	2	Cc1cccc(N(C)c2cc(Nc3cccc(C(=O)NCc4ccncc4)c3)ncn2)c1
1	7	2	0	5	20	6	2	0	4	1	Nc1nc(Nc2ccc3ncsc3c2)cc(N2CCC[C@H]2C(=O)N[C@@H](CO)c2ccccc2)n1
28	3	8	0	34	17	23	0	5	37	14	Cc1cccc(Nc2nccc(Nc3cccc(C(=O)N(C)CCc4ccccn4)c3)n2)c1
3	8	0	0	2	9	2	0	0	2	5	COc1cccc(Nc2cc(N3CCC[C@H]3C(=O)NCCc3ccc(O)cc3)nc(N)n2)c1
6	2	1	4	20	2	2	1	0	2	5	COc1ccc(NC(=O)Cc2ccc(Nc3cc(N(C)c4cccc(C)c4)ncn3)cc2)cn1
4	57	1	2	22	0	5	0	0	5	5	Cc1cccc(N(C)c2cc(Nc3ccc(CC(=O)Nc4ccc5ncsc5c4)cc3)ncn2)c1

Second part, the molecule before the results:

Compound	inhibition [1] [%]	inhibition [2] [%]	inhibition [3] [%]	inhibition [4] [%]	inhibition [5] [%]	inhibition [6] [%]	inhibition [7] [%]	inhibition [8] [%]	inhibition [9] [%]	inhibition [10] [%]	inhibition [11] [%]
Nc1nc(N2CCOCC2)cc(N2CCC(C(=O)NCc3cccs3)CC2)n1	14	8	0	0	0	5	3	0	0	3	0
O=C(CN1CCN(c2ncnc3c2CN(Cc2ccccc2)CC3)CC1)Nc1cc(F)ccc1F	9	3	0	0	0	0	5	5	0	1	0
Cc1cccc(N(C)c2cc(N3CCN(C(=O)Cc4c[nH]c5ccccc45)CC3)ncn2)c1	10	6	3	5	0	3	2	0	0	5	2
O=C(C1CCN(c2nccc(Nc3ccccc3)n2)CC1)N1CC[C@@H](O)C1	5	0	2	0	6	7	3	0	0	5	5
COc1ccc(-c2noc(CN3CCN(c4cc(Nc5cccc(O)c5)ncn4)CC3)n2)cc1	6	1	4	1	0	4	0	0	0	2	5
